{"source": "ChEMBL document CHEMBL1145927", "about": "(J Med Chem, 2003)", "key": {"[1]": {"target": "T1, Prostaglandin G/H synthase 2 (Homo sapiens) (UniProt P35354)", "T1 sequence (whole entry)": "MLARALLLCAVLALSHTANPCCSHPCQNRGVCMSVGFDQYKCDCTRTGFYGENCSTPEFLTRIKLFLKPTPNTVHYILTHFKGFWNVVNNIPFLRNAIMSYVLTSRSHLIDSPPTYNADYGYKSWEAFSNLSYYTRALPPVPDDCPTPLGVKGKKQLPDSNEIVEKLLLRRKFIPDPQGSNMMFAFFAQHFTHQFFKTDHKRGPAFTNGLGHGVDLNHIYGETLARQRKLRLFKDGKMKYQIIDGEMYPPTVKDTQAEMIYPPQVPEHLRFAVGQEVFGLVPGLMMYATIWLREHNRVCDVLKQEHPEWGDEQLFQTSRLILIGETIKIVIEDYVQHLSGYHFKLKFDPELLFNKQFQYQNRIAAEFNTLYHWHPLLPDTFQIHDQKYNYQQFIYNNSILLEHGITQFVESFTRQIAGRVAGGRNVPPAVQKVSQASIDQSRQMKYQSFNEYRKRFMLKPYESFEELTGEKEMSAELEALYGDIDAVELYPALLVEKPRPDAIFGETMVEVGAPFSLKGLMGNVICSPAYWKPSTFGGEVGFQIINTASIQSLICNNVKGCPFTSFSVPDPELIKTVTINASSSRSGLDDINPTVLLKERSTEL", "conditions": "at 10 µM"}, "[2]": {"target": "T2, Prostaglandin G/H synthase 1 (Ovis aries) (UniProt P05979)", "T2 sequence (whole entry)": "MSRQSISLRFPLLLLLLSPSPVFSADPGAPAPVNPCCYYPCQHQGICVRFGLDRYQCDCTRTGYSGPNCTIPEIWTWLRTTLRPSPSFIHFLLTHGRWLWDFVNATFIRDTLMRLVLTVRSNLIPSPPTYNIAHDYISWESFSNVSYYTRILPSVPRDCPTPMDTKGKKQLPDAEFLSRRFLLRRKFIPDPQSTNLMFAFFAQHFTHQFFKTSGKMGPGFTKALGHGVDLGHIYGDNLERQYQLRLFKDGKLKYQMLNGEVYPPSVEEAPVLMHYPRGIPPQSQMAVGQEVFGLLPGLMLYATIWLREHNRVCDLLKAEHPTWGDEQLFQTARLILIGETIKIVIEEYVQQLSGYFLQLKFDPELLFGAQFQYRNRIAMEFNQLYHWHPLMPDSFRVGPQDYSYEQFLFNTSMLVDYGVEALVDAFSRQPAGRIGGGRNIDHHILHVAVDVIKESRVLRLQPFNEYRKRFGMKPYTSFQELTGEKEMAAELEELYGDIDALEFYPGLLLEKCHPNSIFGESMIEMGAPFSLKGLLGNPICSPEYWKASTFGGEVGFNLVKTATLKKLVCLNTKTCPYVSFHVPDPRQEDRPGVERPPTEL", "test": "Compound was tested for in vitro inhibition of recombinant ovine Prostaglandin G/H synthase 1 (COX-1) at a concentration of 100 uM", "how_it_was_run": "(§1)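 Supplied recombinant ovine COX-1 (5 units) preincubated 2 min at 25 °C in 0.1 M Tris-HCl pH 8.0 with 5 mM EDTA, 2 mM phenol and heme; compound or DMSO added, 20 min at 25 °C; started with 10 mM arachidonic acid stock, 2 min at 37 °C; stopped with HCl, SnCl2 reduction; prostaglandins by EIA; percent inhibition versus solvent control.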"}, "[3]": {"target": "T1, Prostaglandin G/H synthase 2 (Homo sapiens)", "conditions": "at 1 µM"}, "[4]": {"target": "T1, Prostaglandin G/H synthase 2 (Homo sapiens)", "conditions": "Blood; at 10 µM"}, "[5]": {"target": "T1, Prostaglandin G/H synthase 2 (Homo sapiens)", "conditions": "Blood; at 1 µM"}, "[6]": {"target": "T3, Prostaglandin G/H synthase 1 (Homo sapiens, UniProt P23219)", "T3 sequence (P23219 whole entry)": "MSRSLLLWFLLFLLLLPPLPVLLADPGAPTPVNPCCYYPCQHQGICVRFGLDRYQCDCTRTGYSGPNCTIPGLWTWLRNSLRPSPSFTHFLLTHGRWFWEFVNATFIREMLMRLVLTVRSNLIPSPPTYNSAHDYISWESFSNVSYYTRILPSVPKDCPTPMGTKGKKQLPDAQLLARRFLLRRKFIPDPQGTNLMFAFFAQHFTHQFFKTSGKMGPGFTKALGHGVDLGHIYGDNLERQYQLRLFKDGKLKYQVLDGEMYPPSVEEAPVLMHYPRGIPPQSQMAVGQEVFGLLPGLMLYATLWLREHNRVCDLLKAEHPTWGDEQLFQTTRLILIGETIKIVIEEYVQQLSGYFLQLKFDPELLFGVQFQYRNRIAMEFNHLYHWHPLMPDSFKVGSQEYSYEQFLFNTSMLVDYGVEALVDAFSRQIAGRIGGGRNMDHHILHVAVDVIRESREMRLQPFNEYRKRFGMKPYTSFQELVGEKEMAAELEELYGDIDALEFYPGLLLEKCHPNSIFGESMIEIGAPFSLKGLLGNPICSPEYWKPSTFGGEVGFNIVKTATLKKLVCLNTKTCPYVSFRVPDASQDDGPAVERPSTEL", "test": "In vitro average percent Inhibition of inhibition of Prostaglandin G/H synthase 1 (COX-1) at a concentration of 100 uM in human whole blood by human whole blood assay", "assay_type": "tissue-based"}, "[7]": {"target": "T3, Prostaglandin G/H synthase 1", "test": "In vitro average percent inhibition of human prostaglandin G/H synthase 1 (COX-1) at a concentration of 100 uM", "how_it_was_run": "as §1, with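 “human” for “ovine”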"}, "[8]": {"target": "T4, Prostaglandin G/H synthase 2 (Homo sapiens, UniProt P35354)", "T4 sequence (P35354 whole entry)": "T1 sequence (whole entry)", "test": "Compound was tested for the inhibition of recombinant human Prostaglandin G/H synthase 2 (COX-2) by enzyme Assay"}, "[9]": {"target": "T3, Prostaglandin G/H synthase 1", "conditions": "at 100 µM"}, "[10]": {"target": "T3, Prostaglandin G/H synthase 1", "test": "Compound was tested for in vitro inhibition of recombinant human Prostaglandin G/H synthase 1 (COX-1) by enzyme Assay"}, "[11]": {"target": "T1, Prostaglandin G/H synthase 2 (Homo sapiens)", "test": "In vitro average percent Inhibition of Prostaglandin G/H synthase 2 (COX-2) at a concentration of 10 uM determined human whole blood by human whole blood (HWB) assay", "how_it_was_run": "(§2)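 Heparinized whole blood from male or female donors free of aspirin/NSAIDs for 14 days, 1 mL aliquots pre-warmed 15 min at 37 °C, 5% CO2; compound in DMSO, duplicate wells; COX-2 induced by E. coli LPS added 4.5 h later, incubated 5 h; stopped on ice with 2 mM EGTA; plasma methanol-extracted, TXB2 by EIA; average of two donors.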"}, "[12]": {"target": "T3, Prostaglandin G/H synthase 1", "test": "In vitro average percent Inhibition of Prostaglandin G/H synthase 1 (COX-1) at a concentration of 100 uM determined in human whole blood by human whole blood (HWB) assay", "assay_type": "tissue-based"}, "[13]": {"target": "T3, Prostaglandin G/H synthase 1", "test": "In vitro average percent Inhibition of Prostaglandin G/H synthase 1 (COX-1) at a concentration of 100 uM determined in human whole blood assay by human whole blood (HWB) assay", "assay_type": "tissue-based"}, "[14]": {"target": "T3, Prostaglandin G/H synthase 1", "test": "Compound was tested for in vitro Prostaglandin G/H synthase 1 (COX-1) idetermined in human whole blood by human whole blood assay", "assay_type": "tissue-based", "how_it_was_run": "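Heparinised (20 U/mL) whole blood from non-fasted donors free of aspirin/NSAIDs for 14 days, 1 mL aliquots, pre-warmed 15 min at 37 °C, 5% CO2 on a rotating shaker. DMSO-diluted compound added in duplicate; incubation ended 30 min after A23187 by ice and 2 mM EGTA (final). Plasma methanol-extracted, TXB2 by EIA; average of two donors.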"}, "[15]": {"target": "T4, Prostaglandin G/H synthase 2", "test": "Compound was tested for the inhibition of human Prostaglandin G/H synthase 2 (COX-2) in human whole blood", "assay_type": "tissue-based"}, "[16]": {"target": "T3, Prostaglandin G/H synthase 1", "test": "In vitro average percent Inhibition of […] Prostaglandin G/H synthase 1 (COX-1) at a concentration of 100 uM determined by human whole blood (HWB) assay"}, "[17]": {"target": "T1, Prostaglandin G/H synthase 2 (Homo sapiens)", "test": "In vitro average percent Inhibition of Prostaglandin G/H synthase 2(COX-2) at a concentration of 1 uM determined in human whole blood by human whole blood (HWB) assay", "assay_type": "tissue-based", "how_it_was_run": "as §2"}, "[18]": {"target": "T1, Prostaglandin G/H synthase 2 (Homo sapiens)", "test": "In vitro average percent Inhibition of Prostaglandin G/H synthase 2 (COX-2) at a concentration of 10 uM determined by human whole blood (HWB) assay", "how_it_was_run": "as §2"}, "[19]": {"target": "T3, Prostaglandin G/H synthase 1", "test": "In vitro average percent uM in human whole blood by human whole blood assay", "assay_type": "tissue-based", "conditions": "concentration not given here"}, "[20]": {"target": "T1, Prostaglandin G/H synthase 2 (Homo sapiens)", "test": "In vitro average percent Inhibition of Prostaglandin G/H synthase 2 (COX-2) at a concentration of 1 uM determined in human whole blood by human whole blood assay", "assay_type": "tissue-based", "how_it_was_run": "as §2"}, "[21]": {"target": "T1, Prostaglandin G/H synthase 2 (Homo sapiens)", "test": "In vitro average percent Inhibition of Prostaglandin G/H synthase 2 (COX-2) at a concentration of 10 uM determined in human whole blood by human whole blood assay", "assay_type": "tissue-based", "how_it_was_run": "as §2"}, "[22]": {"target": "T3, Prostaglandin G/H synthase 1", "test": "Compound was tested for the inhibition of recombinant human Prostaglandin G/H synthase 1 (COX-1)"}, "[23]": {"target": "T4, Prostaglandin G/H synthase 2", "test": "Compound was tested for the inhibition of recombinant human Prostaglandin G/H synthase 2 (COX-2)"}, "[24]": {"target": "T3, Prostaglandin G/H synthase 1", "test": "Compound was tested for the inhibition of human Prostaglandin G/H synthase 1 (COX-1) in human whole blood", "assay_type": "tissue-based"}}, "data": [{"smiles": "CS(=O)(=O)c1ccc(-c2cc3c(cc2Cc2cc(F)cc(F)c2)OCO3)cc1", "values": [{"measurement": "inhibition", "setting": "[1]", "value": 90, "unit": "%"}, {"measurement": "inhibition", "setting": "[2]", "value": 15, "unit": "%"}, {"measurement": "inhibition", "setting": "[3]", "value": 90, "unit": "%"}, {"measurement": "inhibition", "setting": "[4]", "value": 40, "unit": "%"}, {"measurement": "inhibition", "setting": "[5]", "value": 15, "unit": "%"}, {"measurement": "inhibition", "setting": "[6]", "value": 70, "unit": "%"}]}, {"smiles": "CS(=O)(=O)c1ccc(-c2cc3c(cc2C=C2CCCCC2)OCO3)cc1", "values": [{"measurement": "inhibition", "setting": "[1]", "value": 90, "unit": "%"}, {"measurement": "inhibition", "setting": "[3]", "value": 90, "unit": "%"}, {"measurement": "inhibition", "setting": "[7]", "value": 50, "unit": "%"}, {"measurement": "IC50", "setting": "[8]", "value": 0.07, "unit": "µM"}, {"measurement": "inhibition", "setting": "[9]", "value": 0, "unit": "%"}, {"measurement": "IC50", "setting": "[10]", "value": "> 100", "unit": "µM"}]}, {"smiles": "CS(=O)(=O)c1ccc(-c2ccccc2C(=O)c2cccc(F)c2)cc1", "values": [{"measurement": "inhibition", "setting": "[11]", "value": 40, "unit": "%"}, {"measurement": "inhibition", "setting": "[12]", "value": 45, "unit": "%"}]}, {"smiles": "CS(=O)(=O)c1ccc(-c2ccccc2C=C2CCCCC2)cc1", "values": [{"measurement": "inhibition", "setting": "[13]", "value": 60, "unit": "%"}]}, {"smiles": "CS(=O)(=O)c1ccc(-c2cc3c(cc2Cc2ccccc2)OCO3)cc1", "values": [{"measurement": "inhibition", "setting": "[1]", "value": 85, "unit": "%"}, {"measurement": "inhibition", "setting": "[3]", "value": 85, "unit": "%"}, {"measurement": "IC50", "setting": "[14]", "value": 60, "unit": "µM"}, {"measurement": "inhibition", "setting": "[4]", "value": 50, "unit": "%"}, {"measurement": "inhibition", "setting": "[7]", "value": 65, "unit": "%"}, {"measurement": "IC50", "setting": "[15]", "value": 10, "unit": "µM"}, {"measurement": "inhibition", "setting": "[9]", "value": 0, "unit": "%"}]}, {"smiles": "CS(=O)(=O)c1ccc(-c2cc3c(cc2-c2cc(F)cc(F)c2)OCO3)cc1", "values": [{"measurement": "inhibition", "setting": "[16]", "value": 65, "unit": "%"}, {"measurement": "inhibition", "setting": "[17]", "value": 0, "unit": "%"}, {"measurement": "inhibition", "setting": "[18]", "value": 35, "unit": "%"}]}, {"smiles": "Cc1cccc(C(=O)c2cc3c(cc2-c2ccc(S(C)(=O)=O)cc2)OCO3)c1", "values": [{"measurement": "inhibition", "setting": "[1]", "value": 40, "unit": "%"}, {"measurement": "inhibition", "setting": "[2]", "value": 0, "unit": "%"}, {"measurement": "inhibition", "setting": "[3]", "value": 10, "unit": "%"}, {"measurement": "inhibition", "setting": "[4]", "value": 85, "unit": "%"}, {"measurement": "inhibition", "setting": "[5]", "value": 40, "unit": "%"}, {"measurement": "inhibition", "setting": "[19]", "value": 95, "unit": "%"}]}, {"smiles": "CS(=O)(=O)c1ccc(-c2cc3c(cc2CCCc2ccccc2)OCO3)cc1", "values": [{"measurement": "inhibition", "setting": "[1]", "value": 0, "unit": "%"}, {"measurement": "inhibition", "setting": "[3]", "value": 15, "unit": "%"}, {"measurement": "inhibition", "setting": "[20]", "value": 15, "unit": "%"}, {"measurement": "inhibition", "setting": "[7]", "value": 65, "unit": "%"}, {"measurement": "inhibition", "setting": "[9]", "value": 10, "unit": "%"}, {"measurement": "inhibition", "setting": "[21]", "value": 35, "unit": "%"}]}, {"smiles": "NS(=O)(=O)c1ccc(-c2cc3c(cc2Cc2ccccc2)OCO3)cc1", "values": [{"measurement": "inhibition", "setting": "[1]", "value": 90, "unit": "%"}, {"measurement": "inhibition", "setting": "[3]", "value": 85, "unit": "%"}, {"measurement": "IC50", "setting": "[22]", "value": 25, "unit": "µM"}, {"measurement": "inhibition", "setting": "[9]", "value": 90, "unit": "%"}, {"measurement": "IC50", "setting": "[23]", "value": 0.05, "unit": "µM"}, {"measurement": "IC50", "setting": "[24]", "value": 60, "unit": "µM"}, {"measurement": "inhibition", "setting": "[12]", "value": 90, "unit": "%"}]}]}
